Legend:
[1] = tested on: Staphylococcus haemolyticus; assay: Antibacterial activity evaluated as minimum inhibitory concentration against 602 Staphylococcus haemolyticus; parameters: unit not given beside the values
[2] = tested on: Staphylococcus epidermidis; assay: Antibacterial activity evaluated as minimum inhibitory concentration against 533 Staphylococcus epidermidis; assay type: functional
How it was run: (§1)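 Broth microdilution in Mueller Hinton broth per NCCLS procedure; repeat results usually identical, always within 2-fold. GISA strains 3797 (HIP-5836 New Jersey) and 3798 (HIP-5827 Michigan); 533 S. epidermidis and 602 S. haemolyticus are clinical isolates; vancomycin-resistant enterococci have confirmed genotype.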

Staphylococcus aureus [3] = assay: Antibacterial activity evaluated as minimum inhibitory concentration against 3798 Staphylococcus aureus (GISA); assay type: functional; parameters: unit not given beside the values
How it was run: as §1

Enterococcus faecium [4] = assay: Antibacterial activity evaluated as minimum inhibitory concentration against 568 Enterococcus faecium (GSE); assay type: functional
How it was run: as §1

Staphylococcus aureus [5] = assay: Antibacterial activity evaluated as minimum inhibitory concentration against 3797 Staphylococcus aureus (GISA); assay type: functional; parameters: unit not given beside the values
How it was run: as §1

Enterococcus faecium [6] = assay: Antibacterial activity evaluated as minimum inhibitory concentration against 569 Enterococcus faecium (GRE); assay type: functional
How it was run: as §1

Enterococcus faecalis [7] = assay: Antibacterial activity evaluated as minimum inhibitory concentration against 560 Enterococcus faecalis (GRE); assay type: functional
How it was run: as §1

Enterococcus faecalis [8] = assay: Antibacterial activity evaluated as minimum inhibitory concentration against 559 Enterococcus faecalis (GSE); assay type: functional; parameters: unit not given beside the values
How it was run: as §1

Nucleic Acid [9] = assay: Ratio UDP-MurNAc-tetrapeptide to UDP-MurNAc-Pentapeptide; assay type: nucleic-acid assay
Nucleic Acid [10] = assay: Inhibition of the peptidoglycan synthesis in the absence of dipeptide bonding using UDP-MurNAc-tetrapeptide; assay type: nucleic-acid assay
How it was run: (§2)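 Peptidoglycan synthesis run on filter plates with E. coli OV58 (pTA9) membranes, UDP-MurNAc-pentapeptide or UDP-MurNAc-tetrapeptide plus UDP-N-acetyl-[14C]-D-glucosamine as substrates; radiolabel incorporation into peptidoglycan measured. IC50 from at least six drug concentrations in duplicate, fitted by four-parameter logistic nonlinear regression.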

Nucleic Acid [11] = assay: Inhibition of the peptidoglycan synthesis in the absence of dipeptide bonding using UDP-MurNAc-pentapeptide; assay type: nucleic-acid assay
How it was run: as §2

| SMILES | MIC [2] | MIC (Staphylococcus aureus [3]) | MIC (Enterococcus faecium [4]) | MIC (Staphylococcus aureus [5]) | MIC (Enterococcus faecium [6]) | MIC (Enterococcus faecalis [7]) | MIC (Enterococcus faecalis [8]) | Ratio (Nucleic Acid [9]) | IC50 (Nucleic Acid [10]) [nM] | IC50 (Nucleic Acid [11]) [nM] | MIC [1] |
| --- | --- | --- | --- | --- | --- | --- | --- | --- | --- | --- | --- |
| CCCCCCCCCCNCc1c(O)cc2c(c1O)-c1cc(ccc1O)[C@H]1NC(=O)[C@@H]3NC(=O)[C@H](CC(N)=O)NC(=O)[C@H](NC(=O)[C@@H](CC(C)C)NC)[C@H](O)c4ccc(c(Cl)c4)Oc4cc3cc(c4O[C@@H]3O[C@@H](CO)[C@H](O)[C@@H](O)[C@@H]3O[C@H]3C[C@@](C)(N)[C@@H](O)[C@@H](C)O3)Oc3cccc(c3)[C@@H](O[C@H]3C[C@@](C)(N)[C@@H](O)[C@@H](C)O3)[C@H](NC1=O)C(=O)N[C@@H]2C(=O)O | 0.25 | 2 | 0.5 | 2 | 8 | 8 | 0.5 | – | – | – | 0.25 |
| C[C@H]1O[C@@H](O[C@@H]2[C@H](Oc3c4cc5cc3Oc3ccc(cc3Cl)[C@@H](O)[C@@H](N)C(=O)N[C@@H](CC(N)=O)C(=O)N[C@H]5C(=O)N[C@H]3C(=O)N[C@H](C(=O)N[C@H](C(=O)O)c5cc(O)cc(O)c5-c5cc3ccc5O)[C@H](O[C@H]3C[C@@](C)(N)[C@@H](O)[C@@H](C)O3)c3cccc(c3)O4)O[C@@H](CO)[C@H](O)[C@H]2O)C[C@@](C)(N)[C@H]1O | 16 | 64 | 16 | 64 | >128 | >128 | 16 | – | – | – | 16 |
| CCCCCCCCCCNC(=O)[C@H]1NC(=O)[C@H]2NC(=O)[C@H](NC(=O)[C@@H]3NC(=O)[C@H](CC(N)=O)NC(=O)[C@H](N)[C@H](O)c4ccc(c(Cl)c4)Oc4cc3cc(c4O[C@@H]3O[C@@H](CO)[C@H](O)[C@@H](O)[C@@H]3O[C@H]3C[C@@](C)(N)[C@@H](O)[C@@H](C)O3)Oc3cccc(c3)[C@H]2O[C@H]2C[C@@](C)(N)[C@@H](O)[C@@H](C)O2)c2ccc(O)c(c2)-c2c(O)cc(O)cc21 | 0.5 | 8 | 2 | 4 | 2 | 4 | 2 | – | – | – | 1 |
| CCCCCCCCCCN[C@]1(C)C[C@H](O[C@@H]2[C@H](Oc3c4cc5cc3Oc3ccc(cc3Cl)[C@@H](O)[C@@H](N)C(=O)N[C@@H](CC(N)=O)C(=O)N[C@H]5C(=O)N[C@H]3C(=O)N[C@H](C(=O)N[C@H](C(=O)O)c5cc(O)cc(O)c5-c5cc3ccc5O)[C@H](O[C@H]3C[C@@](C)(N)[C@@H](O)[C@@H](C)O3)c3cccc(c3)O4)O[C@@H](CO)[C@H](O)[C@H]2O)O[C@H](C)[C@@H]1O | 4 | 16 | 8 | 8 | 16 | 16 | 8 | – | – | – | 8 |
| C[C@H]1O[C@@H](O[C@@H]2[C@H](Oc3c4cc5cc3Oc3ccc(cc3Cl)[C@@H](O)[C@@H](N)C(=O)N[C@@H](CC(N)=O)C(=O)N[C@H]5C(=O)N[C@H]3C(=O)N[C@H](C(=O)N[C@H](C(=O)NCc5ccc(-c6ccc(Cl)cc6)cc5)c5cc(O)cc(O)c5-c5cc3ccc5O)[C@H](O[C@H]3C[C@@](C)(N)[C@@H](O)[C@@H](C)O3)c3cccc(c3)O4)O[C@@H](CO)[C@H](O)[C@H]2O)C[C@@](C)(N)[C@H]1O | 4 | 8 | 4 | 8 | 2 | 4 | 4 | – | – | – | 4 |

The next lines start with results.

| MIC [2] | MIC (Staphylococcus aureus [3]) | MIC (Enterococcus faecium [4]) | MIC (Staphylococcus aureus [5]) | MIC (Enterococcus faecium [6]) | MIC (Enterococcus faecalis [7]) | MIC (Enterococcus faecalis [8]) | Ratio (Nucleic Acid [9]) | IC50 (Nucleic Acid [10]) [nM] | IC50 (Nucleic Acid [11]) [nM] | SMILES | MIC [1] |
| --- | --- | --- | --- | --- | --- | --- | --- | --- | --- | --- | --- |
| 0.5 | 2 | 1 | 2 | 8 | 16 | 1 | – | – | – | CN[C@H](CC(C)C)C(=O)N[C@H]1C(=O)N[C@@H](CC(N)=O)C(=O)N[C@H]2C(=O)N[C@H]3C(=O)N[C@H](C(=O)N[C@H](C(=O)O)c4cc(O)c(CNCc5ccc(-c6ccc(Cl)cc6)cc5)c(O)c4-c4cc3ccc4O)[C@H](O[C@H]3C[C@@](C)(N)[C@@H](O)[C@@H](C)O3)c3cccc(c3)Oc3cc2cc(c3O[C@@H]2O[C@@H](CO)[C@H](O)[C@@H](O)[C@@H]2O[C@H]2C[C@@](C)(N)[C@@H](O)[C@@H](C)O2)Oc2ccc(cc2Cl)[C@H]1O | 0.25 |
| 0.25 | 8 | 0.25 | 8 | >128 | >128 | 0.25 | – | – | – | CN[C@H](CC(C)C)C(=O)N[C@H]1C(=O)N[C@@H](CC(N)=O)C(=O)N[C@H]2C(=O)N[C@H]3C(=O)N[C@H](C(=O)N[C@H](C(=O)O)c4cc(O)cc(O)c4-c4cc3ccc4O)[C@H](O[C@H]3C[C@@](C)(N)[C@@H](O)[C@@H](C)O3)c3cccc(c3)Oc3cc2cc(c3O[C@@H]2O[C@@H](CO)[C@H](O)[C@@H](O)[C@@H]2O[C@H]2C[C@@](C)(N)[C@@H](O)[C@@H](C)O2)Oc2ccc(cc2Cl)[C@H]1O | 0.25 |
| – | – | – | – | – | – | – | 23 | 2700 | 120 | CN[C@@H](CC(C)C)C(=O)N[C@H]1C(=O)N[C@@H](CC(N)=O)C(=O)N[C@H]2C(=O)N[C@H]3C(=O)N[C@H](C(=O)N[C@H](C(=O)O)c4cc(O)cc(O)c4-c4cc3ccc4O)[C@H](O[C@H]3C[C@@](C)(N)[C@@H](O)[C@@H](C)O3)c3cccc(c3)Oc3cc2cc(c3O[C@@H]2O[C@@H](CO)[C@H](O)[C@@H](O)[C@@H]2O[C@H]2C[C@@](C)(NCc3ccc(-c4ccc(Cl)cc4)cc3)[C@@H](O)[C@@H](C)O2)Oc2ccc(cc2Cl)[C@H]1O | – |
| 2 | 4 | 1 | 4 | 4 | 4 | 2 | – | – | – | CN[C@H](CC(C)C)C(=O)N[C@H]1C(=O)N[C@@H](CC(N)=O)C(=O)N[C@H]2C(=O)N[C@H]3C(=O)N[C@H](C(=O)N[C@H](C(=O)NCc4ccc(-c5ccc(Cl)cc5)cc4)c4cc(O)cc(O)c4-c4cc3ccc4O)[C@H](O[C@H]3C[C@@](C)(N)[C@@H](O)[C@@H](C)O3)c3cccc(c3)Oc3cc2cc(c3O[C@@H]2O[C@@H](CO)[C@H](O)[C@@H](O)[C@@H]2O[C@H]2C[C@@](C)(N)[C@@H](O)[C@@H](C)O2)Oc2ccc(cc2Cl)[C@H]1O | 1 |
| 2 | 4 | 2 | 4 | 4 | 8 | 4 | – | – | – | CN[C@H](CC(C)C)C(=O)N[C@H]1C(=O)N[C@@H](CC(N)=O)C(=O)N[C@H]2C(=O)N[C@H]3C(=O)N[C@H](C(=O)N[C@H](C(=O)O)c4cc(O)cc(O)c4-c4cc3ccc4O)[C@H](O[C@H]3C[C@@](C)(N)[C@@H](O)[C@@H](C)O3)c3cccc(c3)Oc3cc2cc(c3O[C@@H]2O[C@@H](CO)[C@H](O)[C@@H](O)[C@@H]2O[C@H]2C[C@@](C)(NCc3ccc(-c4ccc(Cl)cc4)cc3)[C@@H](O)[C@@H](C)O2)Oc2ccc(cc2Cl)[C@H]1O | 4 |
| – | – | – | – | – | – | – | > 2300 | > 640000 | 300 | CN[C@@H](CC(C)C)C(=O)N[C@H]1C(=O)N[C@@H](CC(N)=O)C(=O)N[C@H]2C(=O)N[C@H]3C(=O)N[C@H](C(=O)N[C@H](C(=O)O)c4cc(O)cc(O)c4-c4cc3ccc4O)[C@H](O[C@H]3C[C@@](C)(N)[C@@H](O)[C@@H](C)O3)c3cccc(c3)Oc3cc2cc(c3O[C@@H]2O[C@@H](CO)[C@H](O)[C@@H](O)[C@@H]2O[C@H]2C[C@@](C)(N)[C@@H](O)[C@@H](C)O2)Oc2ccc(cc2Cl)[C@H]1O | – |

From ChEMBL document CHEMBL1135893, “Synthesis and mode of action of hydrophobic derivatives of the glycopeptide antibiotic eremomycin and des-(N-methyl-D-leucyl)eremomycin against glycopeptide-sensitive and -resistant bacteria” (J Med Chem, 2002)
